The source of these data is ChEMBL document CHEMBL2311531, “Synthesis and antioxidant activities of 2-oxo-quinoline-3-carbaldehyde Schiff-base derivatives” (Bioorg Med Chem Lett, 2013).

What all share (format): functional
Assay [1] can be described thus: Antioxidant activity assessed as ABTS radical scavenging activity after 3 mins by spectrophotometry. In a few lines:
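ABTS radical cation from 2 mM ABTS stock in PBS pH 7.4 reacted with 70 mM K2S2O8, standing in dark at room temperature 15-16 h; diluted with PBS to A734 0.700 ± 0.030. Sample solutions at several concentrations mixed with radical solution, absorbance read after 3 min at ambient temperature; PBS blank. Triplicate; IC50 as concentration scavenging 50% of radicals.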

Assay [2] is described as follows: Antioxidant activity assessed as hydroxyl radical scavenging activity after 1 hr by spectrophotometry. In a few lines: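 Salicylate method: 20 mM sodium salicylate, 1.5 mM FeSO4, sample at various concentrations and 6 mM H2O2 (stock levels) mixed, held 1 h in 37 °C water bath, A510 read against blank. Scavenging % from absorbance with vs without sample; triplicate; IC50 as concentration scavenging 50% of radicals.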

The nature of assay [3]: Antioxidant activity assessed as superoxide anion radical scavenging activity after 5 mins by spectrophotometry. In a few lines:
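Pyrogallol autoxidation at room temperature: sample in DMF at various concentrations added to 0.05 M Tris-HCl with 30 mM 1,2,3-trihydroxybenzene (stock), 5 min reaction, stopped with 8.0 M HCl (stock), A320 read against blank. Scavenging % from absorbance with vs without sample; triplicate; IC50 as concentration scavenging 50% of radicals.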

Assay [4] can be described thus: Antioxidant activity assessed as DPPH scavenging activity after 30 mins by spectrophotometry. In short, it runs like this:
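Sample in DMF at several concentrations added to 0.004% (w/v) DPPH in ethanol, incubated at 37 °C, A517 read after 30 min. Scavenging % = (Acontrol − Atest)/Acontrol × 100, control lacking scavenger. Triplicate; IC50 as concentration scavenging 50% of radicals.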

SMILES strings stand for the structures.

Take `CCCC/N=C/c1cc2ccccc2[nH]c1=O`: the IC50 (as a rule, the midpoint of a concentration-inhibition curve) came out at 1810 µM in assay [1], 7680 µM in assay [2] (read-out: IC50), 246 µM in assay [3] (read-out: IC50) and 439 µM in assay [4] (read-out: IC50).
On the same counts, the results for `CCCC/N=C/c1cc2cc(C)ccc2[nH]c1=O` are 43.3 µM, 3560 µM, 379 µM and 63.2 µM.
For the molecule `O=c1[nH]c2ccccc2cc1/C=N/Cc1ccccc1`, the concentration for half-maximal inhibition (IC50) in assay [1] was 368 µM; in assay [2] (read-out: IC50) it was 3140 µM; in assay [3] (read-out: IC50), 329 µM; in assay [4], “Not Active”.
In the case of `Cc1ccc2[nH]c(=O)c(/C=N/Cc3ccccc3)cc2c1`, the IC50 in assay [1] is 607 µM; in assay [2] (read-out: IC50), 6920 µM; in assay [3] (read-out: IC50), 310 µM; in assay [4] it was “Not Active”.
In the case of `O=c1[nH]c2ccccc2cc1/C=N/CCO`, the 50% inhibitory concentration (IC50) in assay [1] is 1210 µM; in assay [2] (read-out: IC50), 3310 µM; in assay [3] (read-out: IC50) it was 467 µM; in assay [4], “Not Active”.
On to `Cc1ccc2[nH]c(=O)c(/C=N/CCO)cc2c1`, for which the concentration for half-maximal inhibition (IC50) came to 1190 µM in assay [1], 4180 µM in assay [2] (read-out: IC50), 1480 µM in assay [3] (read-out: IC50) and 498 µM in assay [4] (read-out: IC50).
Regarding `O=c1[nH]c2ccccc2cc1/C=N/c1ccccc1O`, the concentration for half-maximal inhibition (IC50) in assay [1] was determined as 11.7 µM; in assay [2] (read-out: IC50), 1660 µM; in assay [3] (read-out: IC50) it was 237 µM; in assay [4] (read-out: IC50) it was 22.8 µM.
Consider `Cc1ccc2[nH]c(=O)c(/C=N/c3ccccc3O)cc2c1`, for which the concentration for half-maximal inhibition (IC50) in assay [1] amounted to 8.24 µM; in assay [2] (read-out: IC50) it was 1350 µM; in assay [3] (read-out: IC50), 286 µM; in assay [4] (read-out: IC50), 26.2 µM.
For `O=c1[nH]c2ccccc2cc1/C=N/c1ccc(O)cc1`, the IC50 was 7.15 µM in assay [1], “Not Active” in assay [2], 306 µM in assay [3] (read-out: IC50) and 92.1 µM in assay [4] (read-out: IC50).
The like results for `Cc1ccc2[nH]c(=O)c(/C=N/c3ccc(O)cc3)cc2c1` were, in that order, 5.24 µM, “Not Active”, 235 µM and 88.5 µM.
In the case of `O=c1[nH]c2ccccc2cc1/C=N/Nc1ccccc1`, the 50% inhibitory concentration (IC50) in assay [1] is 11.8 µM; in assay [2] (read-out: IC50) it was 1000 µM; in assay [3] (read-out: IC50), 306 µM; in assay [4] (read-out: IC50) it was 76.5 µM.
The like results for `Cc1ccc2[nH]c(=O)c(/C=N/Nc3ccccc3)cc2c1` were, in that order, 8.47 µM, 1470 µM, 309 µM and 62.4 µM.
As for `O=c1[nH]c2ccccc2cc1/C=N/Nc1ccc([N+](=O)[O-])cc1`, the half-maximal inhibitory concentration (IC50) in assay [1] is 11.4 µM; in assay [2] (read-out: IC50) it was 245 µM; in assay [3], “Not Active”; in assay [4] (read-out: IC50), 170 µM.
On the same counts, the results for `Cc1ccc2[nH]c(=O)c(/C=N/Nc3ccc([N+](=O)[O-])cc3)cc2c1` are 8.25 µM, 350 µM, “Not Active” and 109 µM.
As for `O=c1[nH]c2ccccc2cc1/C=N/Nc1ccc([N+](=O)[O-])cc1[N+](=O)[O-]`, the IC50 was 142 µM in assay [1], 375 µM in assay [2] (read-out: IC50), “Not Active” in assay [3] and 190 µM in assay [4] (read-out: IC50).
`Cc1ccc2[nH]c(=O)c(/C=N/Nc3ccc([N+](=O)[O-])cc3[N+](=O)[O-])cc2c1`: the IC50 was 144 µM in assay [1], 749 µM in assay [2] (read-out: IC50), “Not Active” in assay [3] and “Not Active” in assay [4].
With `NS(=O)(=O)c1ccc(/N=C/c2cc3ccccc3[nH]c2=O)cc1`, the IC50 in assay [1] was 1610 µM; in assay [2] (read-out: IC50), 266 µM; in assay [3] (read-out: IC50), 169 µM; in assay [4] (read-out: IC50) it was 266 µM.
With `Cc1ccc2[nH]c(=O)c(/C=N/c3ccc(S(N)(=O)=O)cc3)cc2c1`, the IC50 in assay [1] was 1200 µM; in assay [2], “Not Active”; in assay [3] (read-out: IC50), 258 µM; in assay [4], “Not Active”.
Take `N/N=C/c1cc2ccccc2[nH]c1=O`: the IC50 stood at 20.6 µM in assay [1], 365 µM in assay [2] (read-out: IC50), 184 µM in assay [3] (read-out: IC50) and 729 µM in assay [4] (read-out: IC50).
The like results for `Cc1ccc2[nH]c(=O)c(/C=N/N)cc2c1` were, in that order, 11.3 µM, 790 µM, 153 µM and 641 µM.
Turning to `O=C(O)c1ccc(/N=C/c2cc3ccccc3[nH]c2=O)cc1`, the IC50 is 438 µM in assay [1], “Not Active” in assay [2], 381 µM in assay [3] (read-out: IC50) and 1660 µM in assay [4] (read-out: IC50).
Turning to `Cc1ccc2[nH]c(=O)c(/C=N/c3ccc(C(=O)O)cc3)cc2c1`, the 50% inhibitory concentration (IC50) is 222 µM in assay [1], “Not Active” in assay [2], 409 µM in assay [3] (read-out: IC50) and “Not Active” in assay [4].
Turning to `O=C(Cc1ccncc1)N/N=C/c1cc2ccccc2[nH]c1=O`, the IC50 was 485 µM in assay [1], 5090 µM in assay [2] (read-out: IC50), 197 µM in assay [3] (read-out: IC50) and 2850 µM in assay [4] (read-out: IC50).
On the same counts, the results for `Cc1ccc2[nH]c(=O)c(/C=N/NC(=O)Cc3ccncc3)cc2c1` are 882 µM, 4690 µM, 209 µM and 3580 µM.
On the same counts, the results for `NS(=O)(=O)CC(=O)N/N=C/c1cc2ccccc2[nH]c1=O` are 8.91 µM, 8730 µM, 256 µM and 1290 µM.
As for `Cc1ccc2[nH]c(=O)c(/C=N/NC(=O)CS(N)(=O)=O)cc2c1`, the half-maximal inhibitory concentration (IC50) stood at 9.17 µM in assay [1], 5830 µM in assay [2] (read-out: IC50), 147 µM in assay [3] (read-out: IC50) and 3350 µM in assay [4] (read-out: IC50).
The like results for `O=c1[nH]c2ccccc2cc1/C=N/O` were, in that order, 31.8 µM, 2010 µM, 463 µM and 118 µM.
Take `Cc1ccc2[nH]c(=O)c(/C=N/O)cc2c1`: the IC50 was found to be 38.9 µM in assay [1], 1980 µM in assay [2] (read-out: IC50), 389 µM in assay [3] (read-out: IC50) and 160 µM in assay [4] (read-out: IC50).
The like results for `O=C1O[C@H]([C@@H](O)CO)C(O)=C1O` [ASCORBIC ACID] were, in that order, 12.8 µM, 73.8 µM, 15.6 µM and 43.8 µM.
Turning to `Cc1cc(C(C)(C)C)c(O)c(C(C)(C)C)c1` [BUTYLATED HYDROXYTOLUENE], the IC50 was 37 µM in assay [1], 24700 µM in assay [2] (read-out: IC50), 254 µM in assay [3] (read-out: IC50) and 65.8 µM in assay [4] (read-out: IC50).
